Test results reported in ChEMBL document CHEMBL1799921, “3-(1,3,4-Thiadiazole-2-yl)quinoline derivatives: synthesis, characterization and anti-microbial activity” (Eur J Med Chem, 2011).
≈ marks a conversion by molar mass, not a printed value.

How the values were obtained:
Escherichia coli [1] = test: Antibacterial activity against Escherichia coli after 18 hrs by macro-dilution test; type: functional
How it was run: (§1)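 Tube macro-dilution. Compounds in DMSO serially diluted to final […]. 24 h old inoculum added to each tube. Standard inoculum […]. Incubated 18 h at 37 °C. MIC is the lowest concentration with no visible growth, read visually. DMSO negative and amoxicillin positive controls.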

Streptococcus pyogenes [2] = test: Antibacterial activity against Streptococcus pyogenes measured at MIC after 18 hrs by halo zone test; type: functional
How it was run: (§2)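 Disk diffusion. Strains subcultured 18 h at 37 °C in BHI, then suspended in saline by McFarland to about 10⁵ CFU/mL. Suspension mixed 1:1 with antibiotic agar at 40 °C and plated. 6.0 mm paper disks loaded with dilutions from a DMSO stock (1 mg per 100 of DMSO). Incubated 18 h at 36 °C. Inhibition zone (mm) measured at the MIC. Amoxicillin and DMSO disks as controls.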

Streptococcus pyogenes [3] = test: Antibacterial activity against Streptococcus pyogenes after 18 hrs by macro-dilution test; type: functional; how it was run: as §1
Escherichia coli [4] = test: Antibacterial activity against Escherichia coli measured at MIC after 18 hrs by halo zone test; type: functional; how it was run: as §2
Staphylococcus aureus [5] = test: Antibacterial activity against Staphylococcus aureus after 18 hrs by macro-dilution test; type: functional; how it was run: as §1
Salmonella typhimurium [6] = test: Antibacterial activity against Salmonella Typhimurium measured at MIC after 18 hrs by halo zone test; type: functional, Salmonella enterica subsp. enterica serovar Typhimurium; how it was run: as §2
Salmonella typhimurium [7] = test: Antibacterial activity against Salmonella Typhimurium after 18 hrs by macro-dilution test; type: functional, Salmonella enterica subsp. enterica serovar Typhimurium; conditions: Salmonella enterica; how it was run: as §1
Staphylococcus aureus [8] = test: Antibacterial activity against Staphylococcus aureus measured at MIC after 18 hrs by halo zone test; type: functional; how it was run: as §2

SMILES | MIC (Escherichia coli [1]) [µg/mL] | inhibition zone (IZ) (Streptococcus pyogenes [2]) [mm] | MIC (Streptococcus pyogenes [3]) [µg/mL] | inhibition zone (IZ) (Escherichia coli [4]) [mm] | MIC (Staphylococcus aureus [5]) [µg/mL] | inhibition zone (IZ) (Salmonella typhimurium [6]) [mm] | MIC (Salmonella typhimurium [7]) [µg/mL] | inhibition zone (IZ) (Staphylococcus aureus [8]) [mm]
S=C(N/N=C/c1cc2cccc(Cl)c2nc1Cl)NC1CCCCCCC1 | 128 (≈ 313 µM) | 17.54 | 256 (≈ 625 µM) | 17.62 | 256 (≈ 625 µM) | 17.54 | 256 (≈ 625 µM) | –
Fc1ccc(F)c(NC(=S)N/N=C/c2cc3ccccc3nc2Cl)c1 | 64 (≈ 170 µM) | 14.07 | 64 (≈ 170 µM) | 10.13 | 32 (≈ 84.9 µM) | 11.56 | 32 (≈ 84.9 µM) | 16.75
Cc1ccc(NC(=S)N/N=C/c2cc3ccccc3nc2Cl)cc1 | 64 (≈ 180 µM) | 17.43 | 32 (≈ 90.2 µM) | 16.65 | 32 (≈ 90.2 µM) | 18.02 | 64 (≈ 180 µM) | 17.93
O=[N+]([O-])c1ccc(NC(=S)N/N=C/c2cc3ccccc3nc2Cl)cc1 | 32 (≈ 82.9 µM) | 12.25 | 64 (≈ 166 µM) | 13.27 | 64 (≈ 166 µM) | – | 256 (≈ 663 µM) | 13.46
Cc1cccc2cc(/C=N/NC(N)=S)c(Cl)nc12 | 256 (≈ 918 µM) | 17.1 | 128 (≈ 459 µM) | – | 64 (≈ 230 µM) | 18.02 | 256 (≈ 918 µM) | 12.76
Cc1cccc2cc(/C=N/NC(=S)NC3CCCC3)c(Cl)nc12 | 256 (≈ 738 µM) | 18.71 | 256 (≈ 738 µM) | 16.97 | 256 (≈ 738 µM) | 17.44 | 256 (≈ 738 µM) | 20.04
Cc1cccc2cc(/C=N/NC(=S)NC3CCCCC3)c(Cl)nc12 | 128 (≈ 355 µM) | 11.08 | 256 (≈ 709 µM) | 21.27 | 128 (≈ 355 µM) | 15.66 | 256 (≈ 709 µM) | 12.75
Cc1cccc2cc(/C=N/NC(=S)NC3CCCCCCC3)c(Cl)nc12 | 256 (≈ 658 µM) | 14.45 | 128 (≈ 329 µM) | 16.61 | 256 (≈ 658 µM) | 22.51 | 128 (≈ 329 µM) | 15.78
Cc1ccccc1NC(=S)N/N=C/c1cc2cccc(C)c2nc1Cl | 64 (≈ 173 µM) | 18.81 | 64 (≈ 173 µM) | 15.17 | 32 (≈ 86.7 µM) | 13.94 | 32 (≈ 86.7 µM) | 14.8
Cc1ccc(NC(=S)N/N=C/c2cc3cccc(C)c3nc2Cl)cc1 | 64 (≈ 173 µM) | 17.65 | 64 (≈ 173 µM) | 18.67 | 32 (≈ 86.7 µM) | 17.18 | 32 (≈ 86.7 µM) | 19.24
Cc1cccc2cc(/C=N/NC(=S)Nc3ccc([N+](=O)[O-])cc3)c(Cl)nc12 | 32 (≈ 80 µM) | 13.27 | 32 (≈ 80 µM) | 17.48 | 64 (≈ 160 µM) | 14.23 | 64 (≈ 160 µM) | 17.31
CC(=O)NC1=NN(C(C)=O)C(c2cc3cccc(Cl)c3nc2Cl)S1 (stereo not given) | 64 (≈ 167 µM) | 19.91 | 64 (≈ 167 µM) | 16.72 | 64 (≈ 167 µM) | 17.27 | 64 (≈ 167 µM) | 18.13
CC(=O)N1N=C(N(C(C)=O)C2CCCC2)SC1c1cc2cccc(Cl)c2nc1Cl (stereo not given) | 128 (≈ 284 µM) | 14.15 | 64 (≈ 142 µM) | 18.18 | 64 (≈ 142 µM) | 15.17 | 128 (≈ 284 µM) | 18.03
CC(=O)N1N=C(N(C(C)=O)C2CCCCC2)SC1c1cc2cccc(Cl)c2nc1Cl (stereo not given) | 128 (≈ 275 µM) | 17.73 | 128 (≈ 275 µM) | 15.23 | 64 (≈ 138 µM) | 16.72 | 256 (≈ 550 µM) | 17.39
CC(=O)N1N=C(N(C(C)=O)C2CCCCCCC2)SC1c1cc2cccc(Cl)c2nc1Cl (stereo not given) | 64 (≈ 130 µM) | 17.94 | 128 (≈ 259 µM) | 16.36 | 64 (≈ 130 µM) | 18.54 | 64 (≈ 130 µM) | 17.62
CC(=O)N(C1=NN(C(C)=O)C(c2cc3cccc(Cl)c3nc2Cl)S1)c1cc(F)ccc1F (stereo not given) | 64 (≈ 129 µM) | 13.92 | 64 (≈ 129 µM) | 16.45 | 64 (≈ 129 µM) | 17.59 | 64 (≈ 129 µM) | 12.99
CC(=O)N(C1=NN(C(C)=O)C(c2cc3cccc(Cl)c3nc2Cl)S1)c1ccc(C)cc1 (stereo not given) | 64 (≈ 135 µM) | 17.09 | 64 (≈ 135 µM) | 18.11 | 64 (≈ 135 µM) | 16.88 | 64 (≈ 135 µM) | 15.67
CC(=O)NC1=NN(C(C)=O)C(c2cc3ccccc3nc2Cl)S1 (stereo not given) | 64 (≈ 183 µM) | 16.97 | 64 (≈ 183 µM) | 17.76 | 64 (≈ 183 µM) | 13.42 | 64 (≈ 183 µM) | 15.67
NC(=S)N/N=C/c1cc2cccc(Cl)c2nc1Cl | 128 (≈ 428 µM) | 19.58 | 64 (≈ 214 µM) | 15.8 | 64 (≈ 214 µM) | 16.66 | 128 (≈ 428 µM) | 21.13
S=C(N/N=C/c1cc2cccc(Cl)c2nc1Cl)NC1CCCC1 | 256 (≈ 697 µM) | 13.15 | 256 (≈ 697 µM) | 17.18 | 128 (≈ 348 µM) | 15.17 | 128 (≈ 348 µM) | 17.68
S=C(N/N=C/c1cc2cccc(Cl)c2nc1Cl)NC1CCCCC1 | 256 (≈ 671 µM) | 13.73 | 128 (≈ 336 µM) | 15.23 | 64 (≈ 168 µM) | 15.72 | 256 (≈ 671 µM) | 17.23
Cc1ccccc1NC(=S)N/N=C/c1cc2cccc(Cl)c2nc1Cl | 64 (≈ 164 µM) | 10.26 | 64 (≈ 164 µM) | 13.47 | 32 (≈ 82.2 µM) | 10.53 | 32 (≈ 82.2 µM) | 18.9
Fc1ccc(F)c(NC(=S)N/N=C/c2cc3cccc(Cl)c3nc2Cl)c1 | 64 (≈ 156 µM) | 15.92 | 32 (≈ 77.8 µM) | 13.75 | 64 (≈ 156 µM) | 14.92 | 64 (≈ 156 µM) | 12.15
Cc1ccc(NC(=S)N/N=C/c2cc3cccc(Cl)c3nc2Cl)cc1 | 64 (≈ 164 µM) | 15.76 | 32 (≈ 82.2 µM) | 15.88 | 64 (≈ 164 µM) | 17.55 | 32 (≈ 82.2 µM) | 15.01
O=[N+]([O-])c1ccc(NC(=S)N/N=C/c2cc3cccc(Cl)c3nc2Cl)cc1 | 256 (≈ 609 µM) | 15.26 | 64 (≈ 152 µM) | – | 32 (≈ 76.1 µM) | 15.99 | 64 (≈ 152 µM) | 19.7
NC(=S)N/N=C/c1cc2ccccc2nc1Cl | 256 (≈ 967 µM) | 16.97 | 64 (≈ 242 µM) | 17.76 | 128 (≈ 483 µM) | 12.42 | 128 (≈ 483 µM) | 11.67
S=C(N/N=C/c1cc2ccccc2nc1Cl)NC1CCCC1 | 128 (≈ 385 µM) | 21.07 | 128 (≈ 385 µM) | 21.12 | 64 (≈ 192 µM) | 22.58 | 128 (≈ 385 µM) | 19.52
S=C(N/N=C/c1cc2ccccc2nc1Cl)NC1CCCCC1 | 128 (≈ 369 µM) | 12.38 | 256 (≈ 738 µM) | 17.68 | 256 (≈ 738 µM) | 15.93 | 128 (≈ 369 µM) | 12.37
S=C(N/N=C/c1cc2ccccc2nc1Cl)NC1CCCCCCC1 | 256 (≈ 683 µM) | 13.67 | 128 (≈ 341 µM) | 13.23 | 256 (≈ 683 µM) | 19.73 | 128 (≈ 341 µM) | 9.9
Cc1ccccc1NC(=S)N/N=C/c1cc2ccccc2nc1Cl | 32 (≈ 90.2 µM) | 16.48 | 64 (≈ 180 µM) | 18.84 | 256 (≈ 721 µM) | 14.73 | 64 (≈ 180 µM) | –
